In data set [1] the target is Aldo-keto reductase family 1 member B1 (Bos taurus) (UniProt P16116). The data set can be described thus: Inhibition of aldose reductase activity in a partially purified bovine lens preparation at 4*10e-8 M. In a few lines:
(§1)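 Partially purified bovine lens aldose reductase (ammonium sulfate fractionation). NADPH oxidation read at 340 nm, 37 °C, in 30 mM sodium phosphate pH 6.2, 0.2 M LiSO4, […], 1% DMSO. Enzyme was preincubated with inhibitor for 5 min, then the reaction was started with 5 mM DL-glyceraldehyde. Duplicates; IC50 from linear regression of log concentration vs percent inhibition.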

Data set [2] concerns Rattus norvegicus. Kind of data set: Percentage Inhibition of galactitol accumulation in the lens of rats fed with the dose of 3.0 mg/kg/day. It counts as functional. To be noted: Lens of camera-type eye. In outline: (§2)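 Male Sprague-Dawley rats (70-90 g), six per group, fed 20% galactose chow with compound in the diet for 4 days; glucose-fed controls. After a 3-h fast, lens or sciatic nerve galactitol was measured as nmol/mg wet weight. Percent inhibition vs galactose-fed controls, mean ± SEM; ANOVA with Dunnett's test.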

Data set [3] relates to Rattus norvegicus. The data set can be described thus: Percentage Inhibition of galactitol accumulation in the sciatic nerve of rats fed with the dose of 1.0 mg/kg/day. It counts as functional. In a few lines:
as §2

Data set [4] can be described thus: Log P value by using Octanol / pH 7.4 buffer. It counts as physicochemical. In a few lines: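 Partition measured between octanol and pH 7.4 buffer.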
Data set [5] concerns the target Aldo-keto reductase family 1 member B1 (Bos taurus) (UniProt P16116). Kind of data set: Inhibition of aldose reductase activity in a partially purified bovine lens preparation at 10e-7 M. In outline:
as §1

Data set [6] has as its system Rattus norvegicus. Kind of data set: Percentage Inhibition of galactitol accumulation in the sciatic nerve of rats fed with the dose of 3.0 mg/kg/day (values are mean of six animals). It counts as functional. In outline:
as §2

Data set [7] concerns Rattus norvegicus. Kind of data set: Percentage Inhibition of galactitol accumulation in the lens of rats fed with the dose of 1.0 mg/kg/day. It counts as functional. To be noted: Lens of camera-type eye. In outline: as §2
Data set [8] relates to Rattus norvegicus. The data set can be described thus: Percentage Inhibition of galactitol accumulation in the sciatic nerve of rats fed with the dose of 0.5 mg/kg/day. In kind it is functional. In a few lines: as §2
The test system of data set [9] is Rattus norvegicus. Kind of data set: Percentage Inhibition of galactitol accumulation in the sciatic nerve of rats fed with the dose of 0.8 mg/kg/day. In kind it is functional. In a few lines:
as §2

The test system of data set [10] is Rattus norvegicus. The data set can be described thus: Percentage Inhibition of galactitol accumulation in the lens of rats fed with the dose of 0.8 mg/kg/day; NS=Not significant. In kind it is functional, organism-based. To be noted: Lens of camera-type eye. In a few lines: as §2
The species entered for data set [11] is Rattus norvegicus. Kind of data set: Dose at which the tissue level of polyol accumulation was reduced by 50% was evaluated for galactosemic rat in sciatic nerve. It counts as functional. In a few lines: (§3)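 Male Sprague-Dawley rats (70-90 g, six per group) fed chow with 20% galactose and compound in the diet for 4 or 14 days. After a 3-h fast, lens and sciatic nerve were removed and frozen, and galactitol was quantitated in nmol/mg wet weight. ED50 from nonlinear regression of log dose vs tissue polyol.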

Data set [12] is filed under the species Rattus norvegicus. Kind of data set: Dose at which the tissue level of polyol accumulation was reduced by 50% was evaluated for STZ diabetic rat in sciatic nerve. In kind it is functional. In a few lines: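 Male Sprague-Dawley rats (200-250 g, 12 per group) made diabetic with streptozocin 60 mg/kg iv in cold 0.03 M citrate pH 4.5; plasma glucose kept between 300 and 550 mg/dl. Compound was suspended in 2% Tween 80/saline and gavaged daily for 14 days. On day 15, RBC, lens and sciatic nerve polyol was measured. ED50 by nonlinear regression of log dose.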

Data set [13] is filed under the species Rattus norvegicus. Kind of data set: Dose at which the tissue level of polyol accumulation was reduced by 50% was evaluated for galactosemic rat in lens. It counts as functional. To be noted: Lens of camera-type eye. In outline:
as §3

Data set [14] deals with Aldo-keto reductase family 1 member B1 (Bos taurus, UniProt P16116). Kind of data set: In vitro inhibition of aldose reductase activity in a partially purified bovine lens preparation.
The test system of data set [15] is Rattus norvegicus. The data set can be described thus: Percentage Inhibition of galactitol accumulation in the lens of rats fed with the dose of 3.0 mg/kg/day; NS=Not significant. It counts as functional, organism-based. To be noted: Lens of camera-type eye. In a few lines: as §2
Data set [16] has as its system Rattus norvegicus. Kind of data set: Percentage Inhibition of galactitol accumulation in the sciatic nerve of rats fed with the dose of 1.0 mg/kg/day (values are mean of six animals). In kind it is functional. In outline: as §2
Data set [17] concerns Rattus norvegicus. The data set can be described thus: Percentage Inhibition of galactitol accumulation in the sciatic nerve of rats fed with the dose of 1.1 mg/kg/day. In kind it is functional. In outline: as §2
The test system of data set [18] is Rattus norvegicus. The data set can be described thus: Percentage Inhibition of galactitol accumulation in the lens of rats fed with the dose of 1.0 mg/kg/day; NS=Not significant. In kind it is functional, organism-based. To be noted: Lens of camera-type eye. In a few lines: as §2
For data set [19], the system named is Rattus norvegicus. Kind of data set: Percentage Inhibition of galactitol accumulation in the sciatic nerve of rats fed with the dose of 3.0 mg/kg/day. In kind it is functional. In outline: as §2
Data set [20] deals with Rattus norvegicus. The data set can be described thus: Percentage Inhibition of galactitol accumulation in the lens of rats fed with the dose of 1.1 mg/kg/day. It counts as functional. To be noted: Lens of camera-type eye. In a few lines: as §2
Data set [21] has as its system Rattus norvegicus. The data set can be described thus: Percentage Inhibition of galactitol accumulation in the sciatic nerve of rats fed with the dose of 1.1 mg/kg/day (values are mean of six animals). In kind it is functional. In a few lines:
as §2

The test system of data set [22] is Rattus norvegicus. The data set can be described thus: Percentage Inhibition of galactitol accumulation in the sciatic nerve of rats fed with the dose of 25.6 mg/kg/day. It counts as functional. In a few lines:
as §2

Structures are written as SMILES. Calls of active or inactive are those of the source. The rule behind the calls is not given here.

This note sets out measurements from ChEMBL document CHEMBL1127561, “Novel spirosuccinimide aldose reductase inhibitors derived from isoquinoline-1,3-diones: 2-[(4-bromo-2-fluorophenyl)methyl]-6- fluorospiro[isoquinoline-4(1H),3'-pyrrolidine]-1,2',3,5'(2H)-tetrone and congeners. 1” (J Med Chem, 1994).

On to `CN1C(=O)c2ccccc2C2(CC(=O)NC2=O)C1=O` (stereo not drawn), for which the inhibition in data set [1] was determined as 38%; in data set [5], 63%. The inhibition in vivo at 3 mg/kg/day in [2] turned out to be 43%; in [6], 66%. The inhibition in vivo at 1 mg/kg/day in data set [3] was 37%; in data set [7], 15%. Also, the logD in data set [4] stood at 0.24.

In the case of `O=C1CC2(C(=O)N1)C(=O)N(Cc1ccc(Br)cc1F)C(=O)c1ccccc12` (stereo not drawn), in [8], the inhibition in vivo at 0.5 mg/kg/day was 82%. Also, the inhibition in vivo at 0.8 mg/kg/day in data set [9] came to 88%. Besides, the inhibition entry in data set [10] is “inactive”. The molecule also gave a logD in data set [4] of 2.74. Also, the median effective dose (ED50) is 0.3 mg/kg/day in [11], 0.07 mg/kg/day in [12] and around 10 mg/kg/day in data set [13].

For `O=C1CC2(C(=O)N1)C(=O)N(Cc1ccc(Cl)c(Cl)c1)C(=O)c1ccccc12` (stereo not drawn), the IC50 in data set [14] turned out to be 0.022 µM. For the same molecule, the inhibition entry in [15] and in data set [18] was “inactive” each time. The same molecule yielded an inhibition in vivo at 1 mg/kg/day in data set [16] of 64%. For the same molecule, the inhibition in vivo at 1.1 mg/kg/day in data set [17] worked out at 64%. Moreover, the logD in [4] amounted to 3.09. In data set [19], this molecule had an inhibition in vivo at 3 mg/kg/day of 76%.

On to `O=C1CC2(C(=O)N1)C(=O)N(Cc1nc3cc(C(F)(F)F)ccc3s1)C(=O)c1ccccc12` (stereo not drawn), for which the inhibition in vivo at 0.5 mg/kg/day in [8] stood at 49%. Besides, the IC50 in [14] was found to be 0.022 µM. This molecule showed a logD in data set [4] of 3.17. The results for the inhibition in vivo at 1.1 mg/kg/day in data set [20] and in data set [21] were 22% and 100%, respectively.

Consider `COc1ccc2c(c1)C(=O)N(Cc1ccc(Br)cc1F)C(=O)C21CC(=O)NC1=O` (stereo not drawn), for which the IC50 in data set [14] turned out to be 0.037 µM. Moreover, the inhibition in vivo at 25.6 mg/kg/day in data set [22] turned out to be 88%.

In general, inhibition refers to how much of the control response was suppressed. In general, inhibition in vivo refers to how much of the control response was suppressed. Higher therefore signals a strong effect. As a reminder, the logD is lipophilicity at a set pH, counting ionised and neutral species. Read a low logD as a more hydrophilic compound. As a reminder, the ED50 is the midpoint of the dose-response relation. Broadly, the IC50 is the point on the concentration scale where inhibition reaches its midpoint. High values mean lower potency, low ones higher potency.
